Calls of active or inactive are those of the source. No cut-off for these calls is given here.
Key:
[1] = Inhibition of rat brain sodium/potassium-transporting ATPase in presence of Mg2+ and Na+; conditions: read-out: I50
Procedure, shortened: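 Rat brain Na+,K+-ATPase assayed with no preincubation of steroid and enzyme. Na+,K+-dependent activity was taken as activity with Mg2+, Na+ and K+ minus basal activity from tubes with Mg2+ and Na+ only. I50 (M) is from two to four runs.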

[2] = Inhibition of rat brain sodium/potassium-transporting ATPase after 10 mins in presence of Mg2+ and Na+; conditions: read-out: I50
Procedure, shortened: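 Rat brain Na+,K+-ATPase. The steroid was added to enzyme medium lacking K+ and preincubated 10 min, then KCl was added to start Na+,K+-ATPase activity. Basal activity from tubes with Mg2+ and Na+ only was subtracted from activity with Mg2+, Na+ and K+. I50 (M) is from two to four runs.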

Cavia porcellus = organism: Cavia porcellus; experiment: Inotropic activity at guinea pig left atria sodium/potassium-transporting ATPase up to 10^-4 M
[3] = Solubility of the compound in propylene glycol; assay type: physicochemical

In the case of `C[C@]12CC[C@H](O)C[C@H]1CC[C@@H]1[C@@H]2CC[C@]2(C)[C@@H](C3=CC(=O)OC3)CC[C@]12O` [DIGITOXIGENIN], the IC50 [1] is reported as 0.46 µM and the IC50 [2] is reported as 0.5 µM.

For `C=C1C(=O)OC[C@H]1[C@H]1CC=C2[C@@H]3CC[C@@H]4C[C@@H](O)CC[C@]4(C)[C@H]3CC[C@@]21C`, the IC50 [1] was over 100 µM, the Activity (Cavia porcellus) was “inactive” and the solubility [3] was “Insoluble”. The IC50 [2] was over 100 µM.

In the case of `C[C@H]1O[C@@H](O[C@H]2[C@@H](O)C[C@H](O[C@H]3[C@@H](O)C[C@H](O[C@H]4CC[C@@]5(C)[C@H](CC[C@@H]6[C@@H]5CC[C@]5(C)[C@@H](C7=CC(=O)OC7)CC[C@]65O)C4)O[C@@H]3C)O[C@@H]2C)C[C@H](O)[C@@H]1O` [DIGITOXIN], the IC50 [1] is reported as 0.7 µM and the IC50 [2] is reported as 0.24 µM.

`C[C@@H]1O[C@@H](O[C@H]2C[C@@H](O)[C@]3(CO)[C@H]4[C@H](O)C[C@]5(C)[C@@H](C6=CC(=O)OC6)CC[C@]5(O)[C@@H]4CC[C@]3(O)C2)[C@H](O)[C@H](O)[C@H]1O` [OUABAIN] gave an IC50 [1] of 0.5 µM and an IC50 [2] of 0.04 µM.

For `C=C1C(=O)OC[C@@H]1[C@H]1CC=C2[C@@H]3CC[C@@H]4C[C@@H](O)CC[C@]4(C)[C@H]3CC[C@@]21C`, the Activity (Cavia porcellus) was “inactive” and the solubility [3] was “Insoluble”.

In the case of `C[C@]12CC[C@H](O)C[C@H]1CC[C@H]1C3=CC[C@H](C4=CC(=O)OC4)[C@@]3(C)CC[C@@H]12`, the IC50 [1] is reported as 63 µM, the Activity (Cavia porcellus) is reported as “inactive” and the solubility [3] is reported as “Insoluble”. It also gave an IC50 [2] of 40 µM.
